Data taken from publication PMC4136688 (Journal of Medicinal Chemistry, 2014).

Legend:
Human glioma T98G cells [1] = assay: Dark cytotoxicity; format: cell-based; details: read-out: dark toxicity IC50, CellTiter Blue assay, concentrations up to 400 μM, overnight
hCMEC/D3 cells = assay: In vitro BBB model permeability; format: in vitro ADME, human; details: hCMEC/D3 monolayer, 1 mg/mL in HBSS, up to 60 min
In short: (§1)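 hCMEC/D3 brain endothelial cells grown 48 h on 0.4 μm PET transwell inserts in EBM-2 with 5% FBS, hydrocortisone, ascorbic acid, lipid concentrate, HEPES, bFGF. Test compound or lucifer yellow reference (1 mg/mL in HBSS, pH 6.7–7.8) added apically; basolateral HBSS. 37 °C, 5% CO2; lower chamber sampled at 0, 30, 60 min (five replicates). Fluorescence 415/650 nm (LY 420/540); P by clearance principle.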

Human glioma T98G cells [2] = assay: Time-dependent cellular uptake; format: cell-based; details: 10 μM, over 24 h
In short: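 T98G glioma cells (EMEM, 10% FBS) seeded 10 000/well, grown 36 h, then exposed to 10 μM test compound for 0, 1, 2, 4, 8, 24 h. After PBS wash, cells lysed in 0.25% Triton X-100/PBS; porphyrin fluorescence read at 415/650 nm. Cell number by CyQuant; uptake expressed as nM compound per cell.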

[3] = In vitro BBB model permeability; format: in vitro ADME, human
In short: as §1

Row | Compound | IC50 (Human glioma T98G cells [1]) | Permeability coefficient P × 10^–6 (hCMEC/D3 cells) | time-dependent uptake (in words) (Human glioma T98G cells [2]) | Papp A→B [3]
1 | 5,10,15,20-Tetra(p-carboranylmethylthiotetrafluorophenyl)porphyrin [Compound 1] | > 400 µM | 1.36 ± 0.04 × 10^–6 cm/s | accumulated the fastest | –
2 | N=C(N)NCCC[C@@H](NC(=O)[C@H](Cc1ccc(O)cc1)NC(=O)CCOCCOCCOCCNc1c(F)c(F)c(-c2c3nc(c(-c4c(F)c(F)c(SCC56BBBBC(BBB5)BBB6)c(F)c4F)c4ccc([nH]4)c(-c4c(F)c(F)c(SCC56BBBBC(BBB5)BBB6)c(F)c4F)c4nc(c(-c5c(F)c(F)c(SCC67BBBBC(BBB6)BBB7)c(F)c5F)c5ccc2[nH]5)C=C4)C=C3)c(F)c1F)C(=O)N[C@@H](Cc1ccccc1)C(=O)NCCC(N)=O [Compound 8] | – | – | had the least | 1.71 ± 0.06 ×10⁻⁶ cm/s
3 | lucifer yellow [LY, reference compound] | – | 21.7 ± 0.30 × 10^–6 cm/s | – | –
